Assay results from ChEMBL document CHEMBL5058577, “EUbOPEN Chemogenomics Library 2 (Multiplex)” (2022).

Tested on: U2OS
Assay: Multiplex assay against U2OS
Type: toxicity, cell-based
Conditions: human
Procedure, shortened: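 Cells were classed with CellPathfinder machine-learning gating, first as Hoechst high-intensity objects or normal cells, then (normal cells) as healthy, pyknosed or fragmented nuclei, and finally (pyknosed cells) as mitotic or apoptotic. Staining of live cells at seeding used Hoechst33342, BioTracker Green Microtubule Cytoskeleton Dye, MitoTracker Red and Annexin V Alexa Fluor 680, with imaging on a CQ1 microscope at 37°C and 5% CO2 after compound addition. Tubulin, mitochondrial-mass and membrane-permeability phenotypes are per cents of healthy-nucleus cells.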

[1] = 12 h, 1 µM, compound concentration 1 uM, replicate 1
[2] = 12 h, 1 µM, compound concentration 1 uM, replicate 2
[3] = 12 h, 10 µM, compound concentration 10 uM, replicate 1
[4] = 12 h, 10 µM, compound concentration 10 uM, replicate 2
[5] = 24 h, 1 µM, compound concentration 1 uM, replicate 1
[6] = 24 h, 1 µM, compound concentration 1 uM, replicate 2
[7] = 24 h, 10 µM, compound concentration 10 uM, replicate 1
[8] = 24 h, 10 µM, compound concentration 10 uM, replicate 2
[9] = 48 h, 1 µM, compound concentration 1 uM, replicate 1
[10] = 48 h, 1 µM, compound concentration 1 uM, replicate 2
[11] = 48 h, 10 µM, compound concentration 10 uM, replicate 1
[12] = 48 h, 10 µM, compound concentration 10 uM, replicate 2

Cc1ccccc1C(=O)Nc1ccc(C(=O)N2CCCC(N(C)C)c3ccccc32)cc1.Cl (centres undefined)
Population Apoptotic (%) [1]: 91% | Population Fragmented Nuclei (%) [1]: 20% | Population Healthy Nuclei (%) [1]: 70% | Population Hoechst High Intensity Objects (%) [1]: 1% | Population Membrane Permeable-Phenotype (%) [1]: 5% | Population Mitochondria Different-Phenotype (%) [1]: 3% | Population Mitotic Cells (%) [1]: 8% | Population Normal (%) [1]: 98% | Population Pyknosed Nuclei (%) [1]: 8% | Population Tubulin-Different-Phenotype (%) [1]: 4% | Total Cell Count [1]: 282 | Population Apoptotic (%) [2]: 77% | Population Fragmented Nuclei (%) [2]: 14% | Population Healthy Nuclei (%) [2]: 79% | Population Membrane Permeable-Phenotype (%) [2]: 4% | Population Mitochondria Different-Phenotype (%) [2]: 5% | Population Mitotic Cells (%) [2]: 22% | Population Pyknosed Nuclei (%) [2]: 5% | Population Tubulin-Different-Phenotype (%) [2]: 1% | Total Cell Count [2]: 157 | Population Apoptotic (%) [3]: 59% | Population Fragmented Nuclei (%) [3]: 18% | Population Healthy Nuclei (%) [3]: 55% | Population Hoechst High Intensity Objects (%) [3]: 4% | Population Membrane Permeable-Phenotype (%) [3]: 14% | Population Mitochondria Different-Phenotype (%) [3]: 11% | Population Mitotic Cells (%) [3]: 40% | Population Normal (%) [3]: 95% | Population Pyknosed Nuclei (%) [3]: 25% | Population Tubulin-Different-Phenotype (%) [3]: 8% | Total Cell Count [3]: 213 | Population Apoptotic (%) [4]: 56% | Population Healthy Nuclei (%) [4]: 62% | Population Hoechst High Intensity Objects (%) [4]: 1% | Population Membrane Permeable-Phenotype (%) [4]: 15% | Population Mitochondria Different-Phenotype (%) [4]: 25% | Population Mitotic Cells (%) [4]: 43% | Population Normal (%) [4]: 98% | Population Pyknosed Nuclei (%) [4]: 19% | Population Tubulin-Different-Phenotype (%) [4]: 15% | Total Cell Count [4]: 83 | Population Apoptotic (%) [5]: 88% | Population Fragmented Nuclei (%) [5]: 18% | Population Healthy Nuclei (%) [5]: 70% | Population Hoechst High Intensity Objects (%) [5]: 0% | Population Membrane Permeable-Phenotype (%) [5]: 6% | Population Mitochondria Different-Phenotype (%) [5]: 3% | Population Mitotic Cells (%) [5]: 11% | Population Normal (%) [5]: 99% | Population Pyknosed Nuclei (%) [5]: 10% | Population Tubulin-Different-Phenotype (%) [5]: 4% | Total Cell Count [5]: 333 | Population Apoptotic (%) [6]: 66% | Population Fragmented Nuclei (%) [6]: 13% | Population Healthy Nuclei (%) [6]: 77% | Population Hoechst High Intensity Objects (%) [6]: 1% | Population Membrane Permeable-Phenotype (%) [6]: 5% | Population Mitochondria Different-Phenotype (%) [6]: 4% | Population Mitotic Cells (%) [6]: 33% | Population Normal (%) [6]: 98% | Population Pyknosed Nuclei (%) [6]: 9% | Population Tubulin-Different-Phenotype (%) [6]: 3% | Total Cell Count [6]: 192 | Population Apoptotic (%) [7]: 71% | Population Fragmented Nuclei (%) [7]: 16% | Population Healthy Nuclei (%) [7]: 51% | Population Hoechst High Intensity Objects (%) [7]: 4% | Population Membrane Permeable-Phenotype (%) [7]: 16% | Population Mitochondria Different-Phenotype (%) [7]: 14% | Population Mitotic Cells (%) [7]: 28% | Population Normal (%) [7]: 95% | Population Pyknosed Nuclei (%) [7]: 31% | Population Tubulin-Different-Phenotype (%) [7]: 6% | Total Cell Count [7]: 211 | Population Apoptotic (%) [8]: 46% | Population Fragmented Nuclei (%) [8]: 27% | Population Healthy Nuclei (%) [8]: 53% | Population Hoechst High Intensity Objects (%) [8]: 5% | Population Membrane Permeable-Phenotype (%) [8]: 18% | Population Mitochondria Different-Phenotype (%) [8]: 18% | Population Mitotic Cells (%) [8]: 53% | Population Normal (%) [8]: 94% | Population Pyknosed Nuclei (%) [8]: 18% | Population Tubulin-Different-Phenotype (%) [8]: 18% | Total Cell Count [8]: 73 | Population Apoptotic (%) [9]: 85% | Population Fragmented Nuclei (%) [9]: 14% | Population Healthy Nuclei (%) [9]: 71% | Population Hoechst High Intensity Objects (%) [9]: 1% | Population Membrane Permeable-Phenotype (%) [9]: 5% | Population Mitochondria Different-Phenotype (%) [9]: 3% | Population Mitotic Cells (%) [9]: 14% | Population Normal (%) [9]: 98% | Population Pyknosed Nuclei (%) [9]: 13% | Population Tubulin-Different-Phenotype (%) [9]: 3% | Total Cell Count [9]: 414 | Population Apoptotic (%) [10]: 83% | Population Fragmented Nuclei (%) [10]: 15% | Population Healthy Nuclei (%) [10]: 72% | Population Membrane Permeable-Phenotype (%) [10]: 7% | Population Mitochondria Different-Phenotype (%) [10]: 5% | Population Mitotic Cells (%) [10]: 16% | Population Pyknosed Nuclei (%) [10]: 12% | Population Tubulin-Different-Phenotype (%) [10]: 4% | Total Cell Count [10]: 248 | Population Apoptotic (%) [11]: 71% | Population Fragmented Nuclei (%) [11]: 28% | Population Healthy Nuclei (%) [11]: 43% | Population Hoechst High Intensity Objects (%) [11]: 8% | Population Membrane Permeable-Phenotype (%) [11]: 17% | Population Mitochondria Different-Phenotype (%) [11]: 8% | Population Mitotic Cells (%) [11]: 28% | Population Normal (%) [11]: 91% | Population Pyknosed Nuclei (%) [11]: 28% | Population Tubulin-Different-Phenotype (%) [11]: 7% | Total Cell Count [11]: 206 | Population Apoptotic (%) [12]: 84% | Population Healthy Nuclei (%) [12]: 42% | Population Membrane Permeable-Phenotype (%) [12]: 11% | Population Mitochondria Different-Phenotype (%) [12]: 30% | Population Mitotic Cells (%) [12]: 16% | Population Pyknosed Nuclei (%) [12]: 29% | Population Tubulin-Different-Phenotype (%) [12]: 13% | Total Cell Count [12]: 93
